Results as given in article PMC3178738 (Bioconjugate chemistry, 2011).
“Also recorded” adds a separate entry of the source.

What was measured:
[1] = Stability of the aluminum chelates in PBS; assay type: physicochemical; details: chemical stability, pH 7.4, 37 °C
Method in brief: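 Al–OH and Al–F chelates of the test chelator, made by reacting it with AlCl3 or AlF3, were incubated in PBS, pH 7.4, at 37 °C. Aluminum loss (demetalation) was followed by RP-HPLC at 3 h, 12 h and 24 h.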

[2] = animal studies, cited from earlier work

Substance: AlF(NODA-MPAA) [compound 3]
- time stable in PBS [1]: over 24 h
- loss of aluminum (demetalation) ([1]; 24 h, RP-HPLC): no detectable loss of aluminum; also recorded: no signs of demetalation

Substance: AlOH(NODA-MPAA) [compound 2]
- demetalation ([1]; 3 h, RP-HPLC): 23%
- demetalation ([1]; 12 h, RP-HPLC): 61%

Substance: NODA-MPAA-D-Lys(HSG)-D-Tyr-D-Lys(HSG)-NH2 [IMP485]
- presence in the bone ([2]; kit formulated IMP485, supporting in vivo stability): negligible
- clearance from the body ([2]; kit formulated IMP485): rapid clearance from the body via the kidneys
